IDH1 R132H inh: blocks human IDH1 R132H reductase activity; diaphorase/resazurin fluorescence, 60 min; O75874; inhibition, % at 10 µM; hit rate 0.18% among 70,000; in the data active = inhibition above about 34%; inconclusive = no clear call, values can overlap the other calls; inactive = below about 11%;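 also: 0% = DMSO and 100% = no enzyme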
Pf Dd2 growth: inhibitors of Plasmodium falciparum Dd2 growth. AID 1159554. P. falciparum Dd2 growth, SYBR Green, 72 h; active compounds read low. hit rate 2.3% among 94,000. activity change, % at 10 µM; in the data active = activity change below about -80%; inconclusive = no clear call, values can overlap the other calls
T cruzi growth-1: T. cruzi proliferation inhibition. T. cruzi beta-gal in NIH3T3, GalScreen luminescence, 90 h. inhibition, % at 8.34 µM. hit rate 5.9% among 77,000;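 active = mean inhibition above about 93%, with at least 55% of replicates each passing it, limit read from the data, passing the limit was not always enough; inconclusive = only one of those two conditions holds; inactive = neither condition holds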
KDM4C inh: KDM4C (human) demethylase inhibition. Q9H3R0. GST-KDM4C 2-372, H3K9me3 peptide, LANCE TR-FRET. inhibition, % at 12.5 µM. hit rate 0.15% among 96,000. AID 720574;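 active = mean replicate inhibition above about 25%, with at least 55% of replicates also reaching it, limit read from the data, passing the limit was not always enough; inconclusive = only one of those two conditions met; inactive = neither condition met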
Target sequence (Q9H3R0 2-372 limits assumed): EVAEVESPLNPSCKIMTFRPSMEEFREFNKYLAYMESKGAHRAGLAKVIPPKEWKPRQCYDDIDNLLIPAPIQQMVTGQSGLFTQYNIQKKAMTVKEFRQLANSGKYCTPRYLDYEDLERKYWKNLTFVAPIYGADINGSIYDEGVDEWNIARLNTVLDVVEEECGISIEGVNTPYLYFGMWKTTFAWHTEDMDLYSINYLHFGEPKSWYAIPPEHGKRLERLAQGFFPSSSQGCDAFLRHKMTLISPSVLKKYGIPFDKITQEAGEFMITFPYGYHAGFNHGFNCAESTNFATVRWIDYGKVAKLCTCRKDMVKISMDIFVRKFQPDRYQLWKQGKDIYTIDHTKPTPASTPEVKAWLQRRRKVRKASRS
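Material: N-terminal GST-fused human GASC-1 (KDM4C) fragment, residues 2-372. Input: 10 nM enzyme. Incubation: enzyme reaction 30 min, then detection 60 min, both room temperature. Doses: one test concentration per compound. Read-out basis: inhibition from TR-FRET ratio decrease. Detection: LANCE TR-FRET, excitation 340 nm, emissions 618 and 671 nm.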
T cruzi growth-2: blocks T. cruzi growth in NIH3T3 host cells. shares compounds with T cruzi growth-1. T. cruzi beta-gal in NIH3T3, GalScreen luminescence, 90 h. inhibition, % at 8.35 µM. hit rate 72% among 5,600;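 active = mean replicate inhibition above about 95% and at least 55% of replicates individually reaching it, limit read from the data; inconclusive = only one of the two criteria is met; inactive = neither criterion is met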
T cruzi growth-3: blocks T. cruzi growth in NIH3T3 host cells; shares compounds with T cruzi growth-1; hit rate 21% among 5,600; AID 651740; inhibition, % at 2.09 µM; T. cruzi beta-gal in NIH3T3, GalScreen luminescence, 90 h;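 active = mean inhibition above about 95%, with at least 55% of replicates also reaching it, limit read from the data; inconclusive = meets just one of the two conditions; inactive = meets neither condition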;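 also: plate controls were neutral control median for no effect and positive control median for full effect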
NIH3T3 tox: NIH/3T3 (mouse) viability loss; shares compounds with T cruzi growth-1; NIH/3T3 viability, CellTiter-Glo ATP luminescence, 90 h; cytotoxicity (signal decrease), % at 8.35 µM; hit rate 14% among 5,600;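 active = mean signal decrease across replicates above about 35% based on untreated-well scatter, with enough replicates individually passing, limit read from the data; inconclusive = no rule stated though some were filed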;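 also: 0% = median of neutral control wells and 100% = median of positive control wells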
NIH3T3 tox 2: cytotoxicity in mouse NIH/3T3 fibroblasts. shares compounds with T cruzi growth-1. NIH/3T3 viability, CellTiter-Glo ATP luminescence, 90 h. inhibition, % at 24.9 µM. hit rate 56% among 5,600;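 active = mean loss of cell viability signal at or above a set limit, and enough replicates individually reaching it; inconclusive = meets only the mean limit or only the replicate share; inactive = meets neither condition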;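 also: 0% = median of neutral control wells and 100% = median of positive control wells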
Numbers without * were called inactive; ? = inconclusive; · = no result given. Hits are enriched below; roughly 5.8% of the tested compounds scored in any of these assays.

SMILES | IDH1 R132H inh | Pf Dd2 growth | T cruzi growth-1 | KDM4C inh | T cruzi growth-2 | T cruzi growth-3 | NIH3T3 tox | NIH3T3 tox 2
COCC(=O)Nc1ccc2c(c1)OC[C@H](C)N(CC1CC1)C[C@H](C)[C@H](OC)CN(C)C2=O | 0 | 7 | 55 | 0 | · | · | · | ·
COc1ccc(C#Cc2cnc3c(c2)C(=O)N([C@@H](C)CO)C[C@@H](C)[C@H](CN(C)CC2CCCC2)O3)cc1 | -1 | -80 | 111* | · | 99* | 93 | 118* | 104*
CC(C)C(=O)Nc1ccc2c(c1)C(=O)N(C)[C@@H]1CC[C@@H](CC(=O)NCc3ccc(F)cc3)O[C@H]1CO2 | · | -13 | 42 | 0 | · | · | · | ·
O=C(Nc1cccc(F)c1)N[C@@H]1CC[C@@H](CCNS(=O)(=O)c2cccc(Cl)c2)O[C@H]1CO | -1 | 7 | 26 | -2 | · | · | · | ·
C[C@@H]1CCCCO[C@@H](CN(C)Cc2ccc(C(F)(F)F)cc2)[C@H](C)CN([C@@H](C)CO)C(=O)c2cc(NS(=O)(=O)c3cccs3)ccc2O1 | · | -40 | 112* | 0 | 103* | 99* | ? | 106*
C[C@@H](O)C#Cc1ccc2c(c1)O[C@@H](CN(C)CC1CCOCC1)[C@@H](C)CN([C@@H](C)CO)S2(=O)=O | -3 | 9 | 48 | · | · | · | · | ·
CC(C)CC#Cc1ccc2c(c1)O[C@@H](CN(C)C(=O)NC(C)C)[C@@H](C)CN([C@@H](C)CO)S2(=O)=O | 0 | -3 | 55 | -2 | · | · | · | ·
COc1ccc(S(=O)(=O)N(C)C[C@@H]2OCCCC[C@H](C)Oc3ccc(NC(=O)Nc4ccc(C(F)(F)F)cc4)cc3C(=O)N([C@@H](C)CO)C[C@@H]2C)cc1 | 2 | -79 | 97* | -1 | 111* | 115* | 27 | 4
N#C[C@@H]1N[C@@H](CO)[C@@H]1c1ccc(-c2ccccc2F)cc1 | · | 21 | ? | -2 | 11 | -6 | -6 | 0
Cc1noc(C)c1S(=O)(=O)Nc1ccc2c(c1)CC(=O)N([C@H](C)CO)C[C@H](C)[C@@H](CN(C)S(=O)(=O)c1c(C)noc1C)O2 | 0 | -12 | 20 | 1 | · | · | · | ·
CCCC#Cc1ccc2c(c1)O[C@H](CN(C)C(=O)Nc1ccc(OC)cc1)[C@@H](C)CN([C@@H](C)CO)S2(=O)=O | -4 | -35 | 113* | 0 | 112* | 71 | 28 | -15
CN1C(=O)c2cc(NS(C)(=O)=O)ccc2OC[C@@H]2O[C@@H](CC(=O)NCc3ccc(-c4ccccc4)cc3)CC[C@@H]21 | · | · | 13 | -2 | · | · | · | ·
COc1ccccc1S(=O)(=O)N(C)C[C@@H]1Oc2cc(/C=C/c3ccccc3)ccc2S(=O)(=O)N([C@@H](C)CO)C[C@H]1C | -5 | ? | 128* | 1 | 102* | 106* | 65* | 62*
Cc1cc(C)nc(NS(=O)(=O)c2ccc(NC(=O)c3ccccc3Cl)cc2)n1 | 0 | · | · | · | · | · | · | ·
OC[C@@H]1[C@@H](c2ccc(-c3ccccc3F)cc2)[C@H]2CN(Cc3cccnc3)CCCCN12 | · | -55 | 97* | -1 | 76 | 38 | ? | 97*
CCCC(=O)Nc1ccc2c(c1)C(=O)N(C)[C@@H]1CC[C@@H](CC(=O)N3CCc4ccccc4C3)O[C@H]1CO2 | · | -73 | 48 | 5 | · | · | · | ·
CCc1nc(N2[C@@H](C#N)[C@H](c3ccccc3-c3ccccc3F)[C@@H]2CO)sc1C | · | 23 | · | -3 | · | · | · | ·
O=C(Nc1ccccc1)N1CCCCN2[C@H](C1)[C@H](c1ccc(C#CC3CC3)cc1)[C@@H]2CO | · | -58 | 54 | 0 | · | · | · | ·

Compound activity as filed in PubChem.
